Results on 1 compound are retold here after ChEMBL document CHEMBL4428053, “Application of a Parallel Synthetic Strategy in the Discovery of Biaryl Acyl Sulfonamides as Efficient and Selective NaV1.7 Inhibitors” (J Med Chem, 2016).

The target of data set [1] is Sodium channel protein type 9 subunit alpha (Rattus norvegicus, UniProt O08562). The data set can be described thus: Inhibition of rat Nav1.7 expressed in HEK293T cells incubated for 3 to 5 mins at -125 mV holding potential by electrophysiology assay. Format: cell-based.
A short description of data set [2]: AUC (infinity) in Harlan rat at 10 mg/kg, po by LC-MS/MS analysis. The following applies: in vivo. On the set-up: dose 10 mg/kg, route oral, time infinity. Format: ADME, organism-based. An outline of the steps:
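Male fed rats. The IV dose was given in 100% DMSO. The oral dose was given in 1% Tween 80, 2% HPMC, 97% water/NaOH (pH 8.5).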

Data set [3] has as its system Mus musculus. Put plainly: In vivo inhibition of Nav1.7 in C57BL/6 mouse assessed as reduction in histamine-induced scratching bouts at 30 mg/kg, po administered 4 hrs prior to histamine challenge measured for 15 mins. The data set is classed as functional, organism-based. The essentials:
(§1)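 Mice were dosed orally with vehicle, diphenhydramine (30 mg/kg, n = 8) or test article at 30 (n = 9), 100 (n = 10) or 300 (n = 10) mg/kg; vehicle n = 12. All groups received histamine intradermally. Total scratch bouts were counted, with unbound plasma concentration reported per dose. Statistics: one-way ANOVA with Dunnett's test versus vehicle.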

Data set [4] deals with T1, Sodium channel protein type 9 subunit alpha (Homo sapiens, UniProt Q15858). Put plainly: Inhibition of human Nav1.7 expressed in HEK293 cells assessed as reduction in peak inward current by manual whole cell patch clamp electrophysiology assay. Format: cell-based.
T1 sequence (Q15858 whole entry): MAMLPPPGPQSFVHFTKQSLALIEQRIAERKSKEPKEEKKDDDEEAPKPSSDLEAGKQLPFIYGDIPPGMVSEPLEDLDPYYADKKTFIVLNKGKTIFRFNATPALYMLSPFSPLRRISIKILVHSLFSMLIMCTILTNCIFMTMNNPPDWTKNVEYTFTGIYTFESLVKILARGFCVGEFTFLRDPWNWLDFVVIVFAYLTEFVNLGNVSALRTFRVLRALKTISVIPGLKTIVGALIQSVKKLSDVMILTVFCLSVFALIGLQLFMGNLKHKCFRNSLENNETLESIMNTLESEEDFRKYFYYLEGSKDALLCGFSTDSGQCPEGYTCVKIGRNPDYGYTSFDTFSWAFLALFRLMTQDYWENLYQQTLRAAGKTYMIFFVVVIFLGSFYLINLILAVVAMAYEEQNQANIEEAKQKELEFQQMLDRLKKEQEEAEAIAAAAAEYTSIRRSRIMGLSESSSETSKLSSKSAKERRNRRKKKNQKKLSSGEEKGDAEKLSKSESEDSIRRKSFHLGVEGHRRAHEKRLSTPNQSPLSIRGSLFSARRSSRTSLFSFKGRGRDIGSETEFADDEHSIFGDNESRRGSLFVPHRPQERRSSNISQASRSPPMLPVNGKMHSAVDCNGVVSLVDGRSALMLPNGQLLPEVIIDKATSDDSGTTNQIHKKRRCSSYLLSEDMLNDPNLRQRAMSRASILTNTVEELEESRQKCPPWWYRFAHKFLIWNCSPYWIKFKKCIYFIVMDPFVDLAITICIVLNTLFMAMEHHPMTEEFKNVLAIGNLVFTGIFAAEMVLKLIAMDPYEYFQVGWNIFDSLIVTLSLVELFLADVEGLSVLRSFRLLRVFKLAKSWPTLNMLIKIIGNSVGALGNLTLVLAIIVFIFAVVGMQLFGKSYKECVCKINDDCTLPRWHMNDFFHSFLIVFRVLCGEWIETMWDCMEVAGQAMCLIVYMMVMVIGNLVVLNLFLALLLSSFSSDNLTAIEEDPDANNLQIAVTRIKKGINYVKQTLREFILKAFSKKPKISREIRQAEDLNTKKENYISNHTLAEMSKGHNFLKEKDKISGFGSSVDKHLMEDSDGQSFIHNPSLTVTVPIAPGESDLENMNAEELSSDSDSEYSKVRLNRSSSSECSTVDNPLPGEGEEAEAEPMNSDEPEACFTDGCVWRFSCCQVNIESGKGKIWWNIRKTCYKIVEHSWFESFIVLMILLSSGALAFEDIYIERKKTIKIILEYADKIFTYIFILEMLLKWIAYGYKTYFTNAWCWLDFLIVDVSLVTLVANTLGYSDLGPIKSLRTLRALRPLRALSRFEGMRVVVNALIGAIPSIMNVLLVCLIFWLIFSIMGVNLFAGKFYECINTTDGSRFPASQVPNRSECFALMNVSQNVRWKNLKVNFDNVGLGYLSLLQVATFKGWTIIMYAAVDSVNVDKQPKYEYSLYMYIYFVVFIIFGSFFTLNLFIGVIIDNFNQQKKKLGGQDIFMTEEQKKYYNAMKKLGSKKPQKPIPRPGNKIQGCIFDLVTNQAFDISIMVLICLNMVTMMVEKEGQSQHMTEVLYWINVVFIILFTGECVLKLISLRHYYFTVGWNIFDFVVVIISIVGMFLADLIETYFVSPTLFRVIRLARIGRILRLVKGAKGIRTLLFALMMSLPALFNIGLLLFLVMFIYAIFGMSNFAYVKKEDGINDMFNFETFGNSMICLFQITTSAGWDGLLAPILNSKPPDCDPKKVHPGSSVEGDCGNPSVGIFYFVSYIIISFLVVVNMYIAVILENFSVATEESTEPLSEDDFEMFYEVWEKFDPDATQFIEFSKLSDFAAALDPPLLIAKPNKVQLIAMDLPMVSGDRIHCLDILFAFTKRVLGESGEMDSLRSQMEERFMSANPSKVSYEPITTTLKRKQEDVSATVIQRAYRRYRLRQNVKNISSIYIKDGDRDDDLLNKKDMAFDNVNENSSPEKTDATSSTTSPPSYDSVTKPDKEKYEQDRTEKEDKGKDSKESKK
The target in data set [5] is Sodium channel protein type 3 subunit alpha (Homo sapiens, UniProt Q9NY46). The data set can be described thus: Inhibition of human Nav1.3 expressed in CHO cells assessed as reduction in peak inward current by manual whole cell patch clamp electrophysiology assay. Format: cell-based.
For data set [6], the target named is Sodium channel protein type 4 subunit alpha (Homo sapiens, UniProt P35499). The data set can be described thus: Inhibition of human Nav1.4 expressed in HEK293 cells assessed as reduction in peak inward current by manual whole cell patch clamp electrophysiology assay. The data set is classed as cell-based.
Sodium channel protein type 4 subunit alpha, sequence (P35499 whole entry): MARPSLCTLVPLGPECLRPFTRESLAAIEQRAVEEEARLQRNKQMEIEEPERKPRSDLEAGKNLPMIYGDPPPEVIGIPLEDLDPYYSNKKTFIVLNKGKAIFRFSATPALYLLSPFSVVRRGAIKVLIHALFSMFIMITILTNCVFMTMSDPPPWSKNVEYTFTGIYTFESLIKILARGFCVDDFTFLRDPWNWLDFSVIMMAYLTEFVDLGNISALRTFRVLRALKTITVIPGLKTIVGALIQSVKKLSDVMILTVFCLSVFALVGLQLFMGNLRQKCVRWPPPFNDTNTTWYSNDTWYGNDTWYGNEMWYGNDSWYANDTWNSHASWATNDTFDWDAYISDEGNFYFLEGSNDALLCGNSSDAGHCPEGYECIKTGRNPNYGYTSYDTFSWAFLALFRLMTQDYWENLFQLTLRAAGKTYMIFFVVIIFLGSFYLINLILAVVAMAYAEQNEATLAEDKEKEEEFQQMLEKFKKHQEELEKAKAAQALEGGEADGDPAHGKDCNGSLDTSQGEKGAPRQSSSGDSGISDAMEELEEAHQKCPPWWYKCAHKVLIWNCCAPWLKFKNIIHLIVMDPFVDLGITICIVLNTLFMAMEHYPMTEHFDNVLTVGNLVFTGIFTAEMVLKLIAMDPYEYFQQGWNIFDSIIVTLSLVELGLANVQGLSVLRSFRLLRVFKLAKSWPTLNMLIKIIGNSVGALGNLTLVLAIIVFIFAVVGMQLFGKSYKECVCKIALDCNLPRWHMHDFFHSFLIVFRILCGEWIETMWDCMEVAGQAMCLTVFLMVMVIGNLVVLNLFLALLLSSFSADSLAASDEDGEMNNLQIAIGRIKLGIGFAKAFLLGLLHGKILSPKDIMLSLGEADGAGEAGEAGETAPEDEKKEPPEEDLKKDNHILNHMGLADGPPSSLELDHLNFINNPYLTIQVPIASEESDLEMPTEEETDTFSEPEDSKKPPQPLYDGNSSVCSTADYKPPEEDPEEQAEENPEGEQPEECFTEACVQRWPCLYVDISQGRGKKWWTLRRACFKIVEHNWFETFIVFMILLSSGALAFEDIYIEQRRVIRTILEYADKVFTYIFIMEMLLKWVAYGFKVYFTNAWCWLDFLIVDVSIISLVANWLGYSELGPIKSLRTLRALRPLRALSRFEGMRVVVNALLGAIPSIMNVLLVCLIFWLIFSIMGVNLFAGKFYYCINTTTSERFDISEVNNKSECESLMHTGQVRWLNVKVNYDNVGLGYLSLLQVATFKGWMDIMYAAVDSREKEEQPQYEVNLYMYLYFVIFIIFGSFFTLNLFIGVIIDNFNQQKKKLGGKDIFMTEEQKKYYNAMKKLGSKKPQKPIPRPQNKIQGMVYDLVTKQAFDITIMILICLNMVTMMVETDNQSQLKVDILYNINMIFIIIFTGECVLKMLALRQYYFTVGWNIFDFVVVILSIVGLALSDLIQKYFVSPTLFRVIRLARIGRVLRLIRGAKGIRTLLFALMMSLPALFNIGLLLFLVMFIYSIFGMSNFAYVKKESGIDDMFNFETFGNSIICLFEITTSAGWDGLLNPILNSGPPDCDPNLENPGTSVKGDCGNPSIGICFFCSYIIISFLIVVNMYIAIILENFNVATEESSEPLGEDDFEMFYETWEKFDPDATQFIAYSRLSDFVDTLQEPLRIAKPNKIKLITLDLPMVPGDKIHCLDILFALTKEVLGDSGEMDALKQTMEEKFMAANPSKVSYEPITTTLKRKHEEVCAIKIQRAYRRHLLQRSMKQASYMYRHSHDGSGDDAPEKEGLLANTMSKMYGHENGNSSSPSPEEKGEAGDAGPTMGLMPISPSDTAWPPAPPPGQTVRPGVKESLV
Data set [7] has as its target Bile salt export pump (Homo sapiens, UniProt O95342). Put plainly: Inhibition of human BSEP in plasma membrane vesicles after 10 mins in presence of [3H]-taurocholate by topcount based transport assay. Format: cell membranes.
The target in data set [8] is T1, Sodium channel protein type 9 subunit alpha. Put plainly: Inhibition of human Nav1.7 at 20% inactivated state expressed in HEK293 cells at -140 mV holding potential followed by channel inactivation by manual whole cell patch clamp electrophysiology assay. Format: cell-based. The essentials:
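Tested on channels about 20% inactivated.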

Data set [9] has as its target T2, Nuclear receptor subfamily 1 group I member 2 (Homo sapiens, UniProt O75469).
T2 sequence (O75469 whole entry): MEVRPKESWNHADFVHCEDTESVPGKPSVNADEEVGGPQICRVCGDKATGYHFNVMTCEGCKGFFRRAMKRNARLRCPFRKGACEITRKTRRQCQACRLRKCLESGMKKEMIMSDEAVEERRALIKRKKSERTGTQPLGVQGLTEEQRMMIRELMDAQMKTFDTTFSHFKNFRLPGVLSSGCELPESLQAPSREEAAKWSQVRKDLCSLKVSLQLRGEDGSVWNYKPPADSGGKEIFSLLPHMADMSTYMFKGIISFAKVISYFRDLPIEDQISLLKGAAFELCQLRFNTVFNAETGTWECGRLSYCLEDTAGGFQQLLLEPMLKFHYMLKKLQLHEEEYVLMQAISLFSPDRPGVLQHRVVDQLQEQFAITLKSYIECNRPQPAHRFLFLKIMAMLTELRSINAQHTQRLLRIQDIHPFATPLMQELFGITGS
The data set can be described thus: Induction of human PXR at 10 uM. The data set is classed as ADME.

In data set [10] the test system is Mus musculus. Put plainly: In vivo inhibition of Nav1.7 in C57BL/6 mouse assessed as unbound plasma concentration required to reduce histamine-induced scratching bouts at 100 mg/kg, po administered 4 hrs prior to histamine challenge measured for 15 mins. Format: functional, organism-based. An outline of the steps:
as §1

Data set [11] in a line: Protein binding in mouse plasma at 5 uM after 45 mins by LC-MS/MS analysis. Format: ADME, cell-free. The following applies: read-out: PPB (converted).
The nature of data set [12]: Free plasma concentration in naive C57BL/6 mouse assessed as effect on basic locomotor movement at 100 mg/kg, po measured after 4 hrs for 60 mins by open field test. Format: ADME, organism-based. The following applies: in vivo. An outline of the steps:
(§2)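 Naive mice were dosed orally with vehicle or test article at 30, 100 or 300 mg/kg (n = 10 per group). Total basic movement in an open-field arena was recorded after dosing, and unbound plasma concentration was reported per dose.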

The nature of data set [13]: Free plasma concentration in naive C57BL/6 mouse assessed as effect on basic locomotor movement at 300 mg/kg, po measured after 4 hrs for 60 mins by open field test. Format: ADME, organism-based. The following applies: in vivo. An outline of the steps:
as §2

A short description of data set [14]: Unbound plasma concentration in C57BL/6 mouse model of histamine-induced scratching at 300 mg/kg, po administered 4 hrs prior to histamine challenge. Format: ADME, organism-based. The following applies: in vivo. The essentials:
as §1

Data set [15] has as its target Voltage-gated inwardly rectifying potassium channel KCNH2 (Homo sapiens, UniProt Q12809).
For data set [16], the target named is Cytochrome P450 3A4 (Homo sapiens, UniProt P08684).
Data set [17] is described as follows: in vitro. Particulars: human, liver microsomes.
Data set [18] can be described thus: physchem. The following applies: fasted state simulated intestinal fluid, pH 6.8.

Structures are written as SMILES. In brackets after ≈: the same amount, converted by molar mass. Activity calls are given as the source filed them. The rule behind the calls is not given here. Bounds are passed on as bounds.

Bile salt export pump, sequence (O95342 whole entry): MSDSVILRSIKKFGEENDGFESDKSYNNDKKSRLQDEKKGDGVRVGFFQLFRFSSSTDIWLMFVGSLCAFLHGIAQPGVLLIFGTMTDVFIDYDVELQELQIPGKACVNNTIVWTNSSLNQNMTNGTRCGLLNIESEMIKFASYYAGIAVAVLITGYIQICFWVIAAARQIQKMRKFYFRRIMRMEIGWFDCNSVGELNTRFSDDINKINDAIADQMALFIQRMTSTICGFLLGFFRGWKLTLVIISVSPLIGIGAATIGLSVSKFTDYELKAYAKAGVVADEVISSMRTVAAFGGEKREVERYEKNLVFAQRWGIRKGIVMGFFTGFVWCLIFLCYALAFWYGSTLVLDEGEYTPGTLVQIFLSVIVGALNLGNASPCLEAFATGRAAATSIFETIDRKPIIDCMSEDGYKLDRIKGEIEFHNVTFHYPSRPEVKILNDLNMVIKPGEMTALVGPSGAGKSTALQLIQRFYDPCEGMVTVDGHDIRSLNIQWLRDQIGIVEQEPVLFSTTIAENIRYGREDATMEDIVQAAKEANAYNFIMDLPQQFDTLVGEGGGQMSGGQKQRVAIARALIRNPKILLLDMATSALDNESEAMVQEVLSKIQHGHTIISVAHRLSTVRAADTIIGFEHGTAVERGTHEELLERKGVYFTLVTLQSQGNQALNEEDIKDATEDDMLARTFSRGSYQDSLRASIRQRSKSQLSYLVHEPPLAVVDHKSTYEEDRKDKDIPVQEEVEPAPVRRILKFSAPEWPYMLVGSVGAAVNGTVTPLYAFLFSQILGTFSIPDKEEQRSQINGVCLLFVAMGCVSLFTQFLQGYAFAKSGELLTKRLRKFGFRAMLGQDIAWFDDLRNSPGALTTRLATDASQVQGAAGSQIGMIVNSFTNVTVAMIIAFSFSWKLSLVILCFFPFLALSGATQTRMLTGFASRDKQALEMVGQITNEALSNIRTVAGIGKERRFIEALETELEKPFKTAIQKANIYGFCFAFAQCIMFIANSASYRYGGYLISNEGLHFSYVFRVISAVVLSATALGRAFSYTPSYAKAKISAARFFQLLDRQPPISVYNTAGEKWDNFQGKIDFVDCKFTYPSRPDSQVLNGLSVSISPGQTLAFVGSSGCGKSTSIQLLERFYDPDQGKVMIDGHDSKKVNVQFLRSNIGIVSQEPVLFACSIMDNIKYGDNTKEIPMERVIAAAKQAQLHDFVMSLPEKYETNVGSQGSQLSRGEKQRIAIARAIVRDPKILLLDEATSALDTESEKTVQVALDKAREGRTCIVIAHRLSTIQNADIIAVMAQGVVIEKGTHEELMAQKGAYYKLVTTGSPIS

Consider `COc1cc(C(=O)NS(C)(=O)=O)c(F)cc1-c1cnc(Oc2cc(F)ccc2F)c(Cl)c1`, for which the IC50 in [1] stood at 3.69 µM; in data set [4], 0.051 µM; in data set [5], 12.5 µM; in data set [6], 1.1 µM; in data set [7], 13.3 µM; in data set [8] it was 0.051 µM. The IC50 in data set [16] was above 50 µM. In data set [2], this compound gave an AUC(0-inf) of 377 µM·h. Besides, the inhibition entry in data set [3] was “inactive”. The same compound returned an Activity in data set [9] of 3%. In addition, the result in [10] was inactive. Further, the fraction unbound at 0.75 h, 5 µM in data set [11] is 0.014. For the same compound, the results for the “Cp(f)” value in data set [12], in data set [13] and in data set [14] were 2.39 µM, 3.72 µM and 4.16 µM, respectively. For the same compound, in data set [15], the Ki is above 30 µM. The microsomal CLint at 1 µM in [17] was 27 µL/min/mg. The compound also displayed a solubility (thermodynamic) at 24 h in data set [18] of 500 µM (≈ 243 µg/mL).
